In the library only some 3.8% were active in any assay of this set; here they are far more common.
KCNQ1 block – inhibitors of human KCNQ1 channel, primary screen, cell-based, thallium flux, high-throughput. CHO-K1 KCNQ1, FluxOR thallium flux fluorescence; stronger effect = higher value. B-score at 10 µM. 310,000 compounds, 1.3% hits;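 active means compounds whose thallium flux B-score, printed positive for inhibition, exceeds three library SD while starting fluorescence stays within three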;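 further: channel opened by potassium depolarization with thallium stimulus after 20 min compound exposure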
Target sequence (P51787 whole entry, looked up): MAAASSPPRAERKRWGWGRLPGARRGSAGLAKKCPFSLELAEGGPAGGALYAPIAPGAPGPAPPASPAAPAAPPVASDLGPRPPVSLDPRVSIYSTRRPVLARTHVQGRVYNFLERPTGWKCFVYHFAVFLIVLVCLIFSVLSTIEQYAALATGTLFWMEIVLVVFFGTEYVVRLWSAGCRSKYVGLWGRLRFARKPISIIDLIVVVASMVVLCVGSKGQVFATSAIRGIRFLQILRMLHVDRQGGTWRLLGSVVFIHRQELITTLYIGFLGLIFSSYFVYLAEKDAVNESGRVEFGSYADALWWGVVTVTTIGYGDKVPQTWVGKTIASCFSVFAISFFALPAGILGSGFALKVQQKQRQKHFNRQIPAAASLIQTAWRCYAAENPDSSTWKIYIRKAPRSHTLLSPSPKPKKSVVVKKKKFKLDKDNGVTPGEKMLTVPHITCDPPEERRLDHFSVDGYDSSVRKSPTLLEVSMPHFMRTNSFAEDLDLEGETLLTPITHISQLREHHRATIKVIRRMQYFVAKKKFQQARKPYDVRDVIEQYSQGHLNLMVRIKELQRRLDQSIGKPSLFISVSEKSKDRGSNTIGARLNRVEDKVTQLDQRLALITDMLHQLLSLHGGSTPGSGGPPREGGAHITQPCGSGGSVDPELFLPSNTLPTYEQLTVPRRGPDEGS
hERG rescue – hERG rescue from dofetilide block, primary screen, cell-based, CHO-hERG, FluxOR thallium flux, dofetilide IC70; AID 1511, 2009; activation (rescue from dofetilide block), less the hit threshold, % at 10 µM; dofetilide IC70 present; 310,000 compounds, 0.51% hits; Voltage-gated inwardly rectifying potassium channel KCNH2 (Homo sapiens), Q12809;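 active means activation above the mean of controls blocked by dofetilide plus 5 SD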;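 further: thallium influx through hERG after potassium depolarization seen as dye fluorescence rise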
KCNK9 inh – KCNK9 potassium channel inhibitors, primary screen, HEK293 cells, thallium flux. FluxOR thallium flux fluorescence; stronger effect = lower value. 310,000 compounds, 1.2% hits. Potassium channel subfamily K member 9 (Homo sapiens), Q9NPC2. B-score at 10 µM;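 active means ratio B-score over 3 SD below the library mean, with starting fluorescence within 5 SD of its mean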;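 further: negative B-score means less thallium flux so channel inhibition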
Kir21 block – inhibitors of mouse Kir2.1 inward-rectifier potassium channel; HEK293-Kir2.1, FluxOR thallium flux fluorescence; stronger effect = lower value; B-score at 10 µM; 310,000 compounds, 0.85% hits; Inward rectifier potassium channel 2 (Mus musculus), P35561;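 active means fluorescence ratio B-score at or below minus 3 SD of library scores, with starting-brightness B-score within 2 SD, cut at about -4.2 in these data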;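 further: channel flux triggered by added potassium and thallium sulfate stimulus; B-score of peak minus minimum fluorescence over baseline after thallium stimulus; more negative B-score means stronger Kir2.1 block with less thallium influx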
KCNK3 inh – human KCNK3 channel inhibitors, primary screen, CHO cells, FluxOR thallium flux, B-score. Potassium channel subfamily K member 3 (Homo sapiens), O14649. B-score at 10 µM. FluxOR fluorescence; stronger effect = lower value. 340,000 compounds, 0.84% hits;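 active means B-score under library mean minus 4 SD, starting fluorescence ratio at most library mean plus 5 SD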;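 further: more negative B-score means stronger inhibition of thallium flux through KCNK3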
KCNQ1 act – potentiators or activators of KCNQ1 channel, primary screen, cell-based, thallium flux, high-throughput. Potassium voltage-gated channel subfamily KQT member 1 (Homo sapiens), P51787. CHO-K1 KCNQ1, thallium flux FluxOR fluorescence; stronger effect = higher value. B-score at 10 µM. 310,000 compounds, 0.35% hits;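 active means fluorescence ratio B-score, a plate-corrected score, at least three library SD, with initial intensity B-score within 5 SD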
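Doses: Single concentration per compound, DMSO matched to controls | Test system: KCNQ1-transfected CHO-K1 cells | Timing: 90 min dye loading and 20 min compound exposure, both at room temperature | Measured by: Kinetic FluxOR thallium fluorescence, 10-s 1-Hz baseline, 110-s post-stimulus read | Medium: Assay buffer with matched DMSO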
The depositor's hits bear a star; i = inactive; . = no result shown.

SMILES | KCNQ1 block | hERG rescue | KCNK9 inh | Kir21 block | KCNK3 inh | KCNQ1 act
O=C(NCc1cc([N+](=O)[O-])ccc1O)c1cccc(NS(=O)(=O)c2ccccc2)c1 | i | -15 | i | 1.4 | i | i
O=C(Cc1cccc(NC(=O)C2CCCN(C(=O)C3CCC3)C2)c1)Nc1cccc(C(=O)N2CCCC2)c1 (centres undefined) | . | . | . | . | i | .
CC(Oc1ccc(Cl)cc1Cl)C(=O)Nc1ccncc1 (centres undefined) | i | -11 | i | 1.5 | i | i
COCCn1c(SCC(=O)N2CCCCCC2)nnc1-c1ccco1 | i | -3 | i | 0.27 | i | i
CC1CCc2cc(F)ccc2N1S(=O)(=O)c1ccc(F)cc1 (centres undefined) | i | 3 | i | -4.3* | i | i
O=C(CCN1CCCC1)Nc1ccc(Br)cc1 | i | -6 | i | 1.4 | i | i
CC(OC(=O)c1cc2c(ccc3ccccc32)oc1=O)c1nc2ccccc2s1 (centres undefined) | 9* | -33 | i | 0.19 | i | i
Cc1c(CCOC(=O)CC23CC4CC(CC(C4)C2)C3)sc[n+]1CC(=O)c1ccccc1 | 6* | -20 | i | -2.6 | i | i
Cc1ccc(C(=O)C(c2ccccc2)N2Cc3ccccc3C2=N)cc1 (centres undefined) | 11* | -17 | i | -8.3* | i | i
CCn1c(Cn2nnc(-c3ccccc3)n2)nnc1SCC(=O)Nc1ccc(C(C)=O)cc1 | i | 4.6* | i | -0.67 | i | i
COc1cccc(N2CC(C)Cn3c2nc2c3c(=O)[nH]c(=O)n2C)c1 (centres undefined) | i | -3 | i | 2.6 | i | i
C=CCn1c(=NC(=O)CC)n(C)c2ccccc21 | i | 1 | i | -0.15 | i | i
O=C(CSc1cn[nH]n1)Nc1ccccc1C(=O)O | i | -10 | i | -3.6 | i | i
Cn1nc(OC(=O)Nc2ccc(Cl)cc2)cc1C(F)(F)F | 8* | -14 | i | 0.96 | . | i
CC1CCCC(C)N1C(=O)COc1ccc([N+](=O)[O-])cc1Cl (centres undefined) | i | -10 | i | 0.77 | i | i
Cc1[nH]c2ccccc2c1SCC(=O)N1CCCc2ccccc21 | 6* | -24 | i | -7.8* | i | i
NCC/C=C1/c2ccccc2CSc2ccccc21 | i | -6 | i | -4.3* | i | i
CN1/C(=C/C(=O)c2nc(S(C)(=O)=O)ncc2Cl)C(C)(C)c2ccccc21 | 6* | -17 | i | -2 | i | i
CC(Oc1ccc(Cl)cc1Cl)C(=O)NCCC1=CCCCC1 (centres undefined) | i | -3 | i | -7* | i | i
Cc1sc2ncnc(NCC3COc4ccccc4O3)c2c1C (centres undefined) | i | -21 | i | -0.79 | i | i
COc1ccc(-c2nc(SCc3ccccc3)n(S(C)(=O)=O)n2)cc1 | i | -7 | i | 0.68 | i | i
CCOC(=O)c1c(NC(=O)CSc2nnc3c(Cl)cc(Cl)cn23)sc2c1CCC2 | i | -8 | i | -4.3* | i | i
O=C1NC(=O)C(Cc2ccc(O)cc2)N1 (centres undefined) | . | . | . | . | i | .
O=C(Oc1c(-c2ccccc2)c(=O)n2c3c(cccc13)CC2)c1cccc([N+](=O)[O-])c1 | 6* | -11 | i | -0.64 | i | i
CC(=O)OCCn1c(C)[n+](CCOC(C)=O)c2cc(Cl)c(Cl)cc21 | i | -14 | i | 1.3 | i | i
SMILES | KCNQ1 block | hERG rescue | KCNK9 inh | Kir21 block | KCNK3 inh | KCNQ1 act
O=C(CSc1c2c(nc3cc(Cl)ccc13)CCCC2)NCc1ccco1 | i | -21 | i | -6.5* | i | i
COC(=O)[C@@]12CCCN1[C@H](c1ccc(-c3cccc(Cl)c3)cc1)[C@H]1C(=O)N(C)C(=O)[C@H]12 | i | -15 | -7.1* | -0.98 | i | i
CCOC(=O)c1cc2c(=O)n3ccccc3nc2n(CC(C)C)c1=NC(=O)c1ccco1 | i | -12 | i | -0.25 | i | i
CCN(CCO)Cc1csc2ccc(C(C)(C)C)cc12 | i | -10 | i | -7* | i | i
Clc1ccc(N=c2ssnc2Cl)cc1 | i | -18 | i | -2.1 | i | i
Cc1ccc(N2C(=O)CC(Nc3ccc(Cl)c(S(=O)(=O)N(C)C)c3)C2=O)c(C)c1 (centres undefined) | i | -11 | i | -0.56 | i | i
COc1ccc2ccccc2c1-c1sc(Nc2ccccc2)n[n+]1-c1ccc(F)cc1 | 7* | -27 | -7.4* | -5.6* | i | i
OC(COCCOc1ccc(Br)cc1)CN1CCN(Cc2ccccc2)CC1 (centres undefined) | i | -7 | i | -7.4* | i | i
Cc1cccc(OCC(O)Cn2c(=N)n(Cc3ccccc3)c3ccccc32)c1 (centres undefined) | i | -28 | i | -10* | i | i
CCc1ccc(CN(C)C(=O)c2ccc3c(c2)OCCO3)cc1 | i | -3 | i | -0.92 | i | i
Clc1ccc(Nc2ccc(NCc3ccccc3)nn2)cc1 | i | -11 | i | -5.5* | i | i
O=C(NC(=S)Nc1ccccc1N1CCCCC1)c1ccc(F)cc1Cl | i | 0 | i | 0.91 | i | 10*
CSc1ccccc1NC(=S)Nc1cccc(C(F)(F)F)c1 | i | -12 | i | -0.51 | i | i
C=CCn1c(SCc2ccc(C(=O)O)cc2)nc2sc(C)c(C)c2c1=O | i | 8.2* | i | 3.1 | i | 16*
N#C/C(=C\c1cc(Cl)ccc1O)C(=O)NC1CCCCC1 | i | -8 | i | -0.73 | i | i
COC(=O)C1CN(S(=O)(=O)c2ccccc2)CCN1S(=O)(=O)c1ccccc1 (centres undefined) | i | -12 | -7.3* | -1.4 | i | i
CC(OC(=O)c1cccs1)C(=O)NC1CCCCC1C (centres undefined) | . | . | . | . | i | .
O=C1OC(c2ccccc2)(c2cc(Br)ccc2O)c2ccccc21 (centres undefined) | . | . | . | . | -9.8* | .
CCOC(=O)c1c(N=CN(C)C)c2cc([N+](=O)[O-])cnc2n1C | i | -11 | i | 0.35 | i | i
C=C1CC(C(=O)N/N=C/c2ccccc2)C1 | i | -5 | i | 0.29 | i | i
O=[N+]([O-])c1cc(C(F)(F)F)ccc1N1CCCNCC1 | i | 7.9* | i | -0.58 | i | i
Cc1ccccc1NS(=O)(=O)c1cc(C(=O)Nc2ccccc2-c2ccccc2)ccc1Cl | i | -5 | -7.2* | -1.3 | i | i
